# Measurements reported in ChEMBL document CHEMBL1817593, “C5'-Alkyl Substitution Effects on Digitoxigenin α-l-Glycoside Cancer Cytotoxicity” (ACS Med Chem Lett, 2011).
# Calls of active or inactive are those of the source. No cut-off for these calls is given here.
# Columns and labels:
# NCI-H460 [1] = assay: Cytotoxicity against human NCI-H460 cells assessed as cell death in serum free medium at 25 nM after 12 hrs by Hoechst 33342/propidium iodide staining based fluorescence microscopy; format: functional
# Outline: (§1)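 NCI-H460 human lung cancer cells exposed 12 h to 10 nM–10 μM drug, including a 50 nM single-concentration test. Nuclei were stained with Hoechst 33342 and necrotic cells with propidium iodide. Apoptotic cells were scored by condensed or fragmented blue nuclei and necrotic cells by red PI staining. Total cell death (apoptosis plus necrosis) was recorded; N = 6.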
# NCI-H460 [2] = assay: Cytotoxicity against human NCI-H460 cells assessed as cell viability at 500 nM after 48 hrs by MTT assay; format: functional; conditions: NCI-H460, 48 h, read-out: Activity
# Outline: (§2)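 Viability of NCI-H460 cells was measured by MTT (mitochondrial enzymatic activity) after 48 h exposure, within a dose series spanning 1 nM–10 μM. N = 9, analysed by two-way ANOVA.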
# SF-539 = assay: Cytotoxicity against human SF539 cells after 48 hrs by sulforhodamine B assay; format: functional; conditions: SF-539, 48 h
# NCI-H460 [3] = assay: Cytotoxicity against human NCI-H460 cells assessed as cell death in serum free medium at 75 nM after 12 hrs by Hoechst 33342/propidium iodide staining based fluorescence microscopy; format: functional; outline: as §1
# NCI-H460 [4] = assay: Cytotoxicity against human NCI-H460 cells assessed as cell viability at 1000 nM after 48 hrs by MTT assay; format: functional; conditions: NCI-H460, 48 h, read-out: Activity; outline: as §2
# NCI-H460 [5] = assay: Induction of apoptosis in human NCI-H460 cells in serum free medium at 50 nM after 12 hrs by Hoechst 33342/propidium iodide staining based fluorescence microscopy; format: functional
# Outline: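 NCI-H460 cells exposed to a single 50 nM concentration for 12 h. Cells stained with Hoechst 33342 and propidium iodide. Blue cells with condensed or fragmented nuclei were scored as apoptotic and red, ruptured cells as necrotic. Result given as % apoptotic cell death; N = 6, one-way ANOVA.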
# NCI-H460 [6] = assay: Cytotoxicity against human NCI-H460 cells assessed as cell viability at 100 nM after 48 hrs by MTT assay; format: functional; conditions: NCI-H460, 48 h, read-out: Activity; outline: as §2
# SK-MEL-2 = assay: Cytotoxicity against human SK-MEL-2 cells after 48 hrs by sulforhodamine B assay; format: functional
# NCI-H460 [7] = assay: Cytotoxicity against human NCI-H460 cells assessed as cell viability at 1 nM after 48 hrs by MTT assay; format: functional; conditions: NCI-H460, 48 h, read-out: Activity; outline: as §2
# CAKI-1 = assay: Cytotoxicity against human Caki1 cells after 48 hrs by sulforhodamine B assay; format: functional; conditions: CAKI-1, 48 h
# NCI-H460 [8] = assay: Growth inhibition of human NCI-H460 cells after 48 hrs by MTT assay; format: functional
# Outline: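 NCI-H460 viability measured by MTT (mitochondrial enzymatic activity) after 48 h exposure at 1 nM to 10 μM. GI50 derived from dose-response curves, with N = 9 and two-way ANOVA. Values are the mean of three independent experiments with duplicate determinations.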
# NCI-H460 [9] = assay: Cytotoxicity against human NCI-H460 cells assessed as cell death in serum free medium at 50 nM after 12 hrs by Hoechst 33342/propidium iodide staining based fluorescence microscopy; format: functional; outline: as §1
# NCI-H460 [10] = assay: Cytotoxicity against human NCI-H460 cells assessed as cell viability at 50 nM after 48 hrs by MTT assay; format: functional; conditions: NCI-H460, 48 h, read-out: Activity; outline: as §2
# OVCAR-8 = assay: Cytotoxicity against human OVCAR8 cells after 48 hrs by sulforhodamine B assay; format: functional; conditions: OVCAR-8, 48 h
# NCI-H460 [11] = assay: Cytotoxicity against human NCI-H460 cells assessed as cell viability at 10 nM after 48 hrs by MTT assay; format: functional; conditions: NCI-H460, 48 h, read-out: Activity; outline: as §2
# OVCAR-5 = assay: Cytotoxicity against human OVCAR5 cells after 48 hrs by sulforhodamine B assay; format: functional; conditions: OVCAR-5, 48 h
# HL-60(TB) = assay: Cytotoxicity against human HL-60(TB) cells after 48 hrs by sulforhodamine B assay; format: functional; conditions: HL-60, 48 h
# NCI/ADR-RES = assay: Cytotoxicity against human NCI/ADR-RES cells after 48 hrs by sulforhodamine B assay; format: functional
# RXF 393 = assay: Cytotoxicity against human RXF393 cells after 48 hrs by sulforhodamine B assay; format: functional; conditions: RXF 393, 48 h
# MDA-MB-435 = assay: Cytotoxicity against human MDA-MB-435 breast cancer cells after 48 hrs by sulforhodamine B assay; format: functional; conditions: MDA-MB-435, 48 h
# HCT-116 = assay: Cytotoxicity against human HCT116 cells after 48 hrs by sulforhodamine B assay; format: functional
# NCI-H460 [12] = assay: Cytotoxicity against human NCI-H460 cells assessed as cell death in serum free medium at 10000 nM after 12 hrs by Hoechst 33342/propidium iodide staining based fluorescence microscopy; format: functional; outline: as §1
# NCI-H460 [13] = assay: Induction of apoptosis in human NCI-H460 cells in serum free medium after 12 hrs by Hoechst 33342/propidium iodide staining based fluorescence microscopy; format: functional, cell-based
# Outline: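 NCI-H460 cells treated for 12 h at 10 nM to 10 μM. Total cell death (apoptosis plus necrosis) scored by Hoechst 33342/propidium iodide staining, with N = 6 and two-way ANOVA. IC50 obtained by nonlinear regression. Table values are the mean of three independent experiments with duplicate determinations.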
# NCI-H460 [14] = assay: Cytotoxicity against human NCI-H460 cells assessed as cell death in serum free medium at 500 nM after 12 hrs by Hoechst 33342/propidium iodide staining based fluorescence microscopy; format: functional; outline: as §1
# HCC 2998 = assay: Cytotoxicity against human HCC2998 cells after 48 hrs by sulforhodamine B assay; format: functional; conditions: HCC 2998, 48 h
# CCRF-CEM = assay: Cytotoxicity against human CCRF-CEM cells after 48 hrs by sulforhodamine B assay; format: functional
# T47D = assay: Cytotoxicity against human T47D cells after 48 hrs by sulforhodamine B assay; format: functional
# NCI-H460 [15] = assay: Cytotoxicity against human NCI-H460 cells assessed as cell death in serum free medium at 250 nM after 12 hrs by Hoechst 33342/propidium iodide staining based fluorescence microscopy; format: functional; outline: as §1
# BT-549 = assay: Cytotoxicity against human BT549 cells after 48 hrs by sulforhodamine B assay; format: functional; conditions: BT-549, 48 h
# K562 = assay: Cytotoxicity against human K562 cells after 48 hrs by sulforhodamine B assay; format: functional; conditions: K562, 48 h
# NCI-H460 [16] = assay: Cytotoxicity against human NCI-H460 cells assessed as cell viability at 25 nM after 48 hrs by MTT assay; format: functional; conditions: NCI-H460, 48 h, read-out: Activity; outline: as §2
# NCI-H460 [17] = assay: Cytotoxicity against human NCI-H460 cells assessed as cell death in serum free medium at 100 nM after 12 hrs by Hoechst 33342/propidium iodide staining based fluorescence microscopy; format: functional; outline: as §1
# NCI-H460 [18] = assay: Ratio of digitoxin IC50 to compound IC50 for human NCI-H460 cells after 12 hrs by Hoechst 33342/propidium iodide staining based fluorescence microscopy; format: functional
# U-251 = assay: Cytotoxicity against human U251 cells after 48 hrs by sulforhodamine B assay; format: functional; conditions: U-251, 48 h
# NCI-H460 [19] = assay: Cytotoxicity against human NCI-H460 cells assessed as cell viability after 48 hrs by MTT assay; format: functional; conditions: NCI-H460, 48 h
# Outline: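 NCI-H460 cells were exposed to drug for 48 h, and viability was read by MTT as mitochondrial enzymatic activity. GI50 was derived from dose-response curves (1 nM–10 μM). Values are from three independent experiments with duplicate determinations, given with standard error of the mean.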
# NCI-H460 [20] = assay: Cytotoxicity against human NCI-H460 cells assessed as cell death in serum free medium at 10 nM after 12 hrs by Hoechst 33342/propidium iodide staining based fluorescence microscopy; format: functional; outline: as §1
# NCI-H460 [21] = assay: Cytotoxicity against human NCI-H460 cells assessed as cell death in serum free medium at 1000 nM after 12 hrs by Hoechst 33342/propidium iodide staining based fluorescence microscopy; format: functional; outline: as §1
# IGROV-1 = assay: Cytotoxicity against human IGROV1 cells after 48 hrs by sulforhodamine B assay; format: functional; conditions: IGROV-1, 48 h
smiles,measurement,setting,value
C[C@@H]1O[C@@H](O[C@H]2CC[C@@]3(C)[C@H](CC[C@@H]4[C@@H]3CC[C@]3(C)[C@@H](C5=CC(=O)OC5)CC[C@]43O)C2)CC[C@H]1O [RAMNODIGIN],Activity,NCI-H460 [1],22.09%
same,viability at 0.5 µM,NCI-H460 [2],3.69%
same,GI50,SF-539,7.8 nM
same,Activity,NCI-H460 [3],77.04%
same,viability at 1 µM,NCI-H460 [4],3.25%
same,Activity,NCI-H460 [5],42.463%
same,viability at 0.1 µM,NCI-H460 [6],5%
same,GI50,SK-MEL-2,inactive
same,viability at 0.001 µM,NCI-H460 [7],77%
same,GI50,CAKI-1,3.32 nM
same,GI50,NCI-H460 [8],Dose-dependent effect
same,GI50,"NCI-H460 [8]; NCI-H460, 48 h",2 nM
same,Activity,NCI-H460 [9],52.04%
same,viability at 0.05 µM,NCI-H460 [10],6.18%
same,GI50,OVCAR-8,2.5 nM
same,viability at 0.01 µM,NCI-H460 [11],13.9%
same,GI50,OVCAR-5,17.4 nM
same,GI50,HL-60(TB),2.96 nM
same,GI50,NCI/ADR-RES,4.12 nM
same,GI50,RXF 393,1.22 nM
same,GI50,MDA-MB-435,21 nM
same,GI50,HCT-116,inactive
same,Activity,NCI-H460 [12],100%
same,Activity,NCI-H460 [13],Dose-dependent effect
same,IC50,"NCI-H460 [13]; NCI-H460, 12 h",51.7 nM
same,Activity,NCI-H460 [14],100%
same,GI50,HCC 2998,16.5 nM
same,GI50,CCRF-CEM,8.49 nM
same,GI50,T47D,20.6 nM
same,Activity,NCI-H460 [15],100%
same,GI50,BT-549,2.41 nM
same,GI50,K562,19.5 nM
same,viability at 0.025 µM,NCI-H460 [16],7.14%
same,Activity,NCI-H460 [17],98.61%
same,Ratio IC50,NCI-H460 [18],4
same,GI50,U-251,12.7 nM
same,GI50,NCI-H460 [19],1.93 nM
same,Activity,NCI-H460 [20],18.12%
same,Activity,NCI-H460 [21],100%
same,GI50,IGROV-1,5.23 nM
